Experimental data reported in ChEMBL document CHEMBL3244238, “In search of anti-Trypanosoma cruzi drugs: new leads from a mouse model” (J Med Chem, 1977).
Active and inactive are the calls of the source. No cut-off for these calls is given here.

Experiments:
[1] = system: Trypanosoma cruzi; experiment: Antitrypanosomal activity against Trypanosoma cruzi infected in albino CF1 mouse assessed as reduction in number of parasites in blood at 3.25 mg/kg/day, intramuscular treatment started on day 10 of infection up to day 14; format: functional; settings: for inhibition in vivo at 3.25 mg/kg/day: im
Procedure, shortened: (§1)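 Male CF1 albino mice (4-10 weeks) were infected ip with 50 000 Brazil-strain trypomastigotes in 0.2 mL Hanks' BSS, pH 7.2. Dosing was intramuscular, twice daily in 0.1% Tween 80/0.5% hydroxyethylcellulose, from day 10 through day 13 pm or day 14 am. Three fourfold-spaced doses were given, 7 mice per dose, with vehicle-only controls. Parasites/mL of blood were counted from day-14 smears.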

[2] = system: Trypanosoma cruzi; experiment: Antitrypanosomal activity against Trypanosoma cruzi infected in albino CF1 mouse assessed as reduction in number of parasites in blood at 26 mg/kg/day, intramuscular treatment started on day 10 of infection up to day 14; format: functional; settings: for inhibition in vivo at 26 mg/kg/day: im; procedure, shortened: as §1
[3] = system: Trypanosoma cruzi; experiment: Potency index, ratio of nifurtimox SD90 to compound SD90 for Trypanosoma cruzi infected in albino CF1 mouse assessed as reduction in number of parasites in blood; format: functional
Procedure, shortened: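 Index = nifurtimox SD90 ÷ test-compound SD90. SD values were read graphically from log-probit plots of % parasitemia suppression versus dose (mg/kg/day) in intramuscularly treated, T. cruzi-infected CF1 mice. A lower SD level was used when SD90 was unattainable. For salts, doses were given by total weight, and the index was multiplied by the reciprocal of the base fraction.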

[4] = system: Trypanosoma cruzi; experiment: Antitrypanosomal activity against Trypanosoma cruzi infected in albino CF1 mouse assessed as reduction in number of parasites in blood intramuscularly treated daily from day 10 of infection up to day 14; format: functional; procedure, shortened: as §1
[5] = system: Trypanosoma cruzi; experiment: Antitrypanosomal activity against Trypanosoma cruzi infected in albino CF1 mouse assessed as reduction in number of parasites in blood at 104 mg/kg/day, intramuscular treatment started on day 10 of infection up to day 14; format: functional; settings: for inhibition in vivo at 104 mg/kg/day: im
Procedure, shortened: (§2)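 Male CF1 albino mice (4-10 weeks) infected intraperitoneally with 50 000 Brazil-strain T. cruzi trypomastigotes in Hanks' balanced salt solution, pH 7.2. Dosing was intramuscular, twice daily, from day 10 to day 13 afternoon or day 14 morning. Vehicle was 0.1% Tween 80 + 0.5% hydroxyethylcellulose. Seven mice per dose; dose given as total salt weight. Parasites/mL blood counted from day-14 smears; % suppression versus vehicle controls.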

[6] = system: Trypanosoma cruzi; experiment: Antitrypanosomal activity against Trypanosoma cruzi infected in albino CF1 mouse assessed as reduction in number of parasites in blood at 13 mg/kg/day, intramuscular treatment started on day 10 of infection up to day 14; format: functional; settings: for inhibition in vivo at 13 mg/kg/day: im; procedure, shortened: as §2
[7] = system: Trypanosoma cruzi; experiment: Antitrypanosomal activity against Trypanosoma cruzi infected in albino CF1 mouse assessed as reduction in number of parasites in blood at 52 mg/kg/day, intramuscular treatment started on day 10 of infection up to day 14; format: functional; settings: for inhibition in vivo at 52 mg/kg/day: im; procedure, shortened: as §2
[8] = system: Mus musculus; experiment: Toxicity in albino CF1 mouse at 104 mg/kg/day, intramuscular treatment started on day 10 of trypanosomal infection up to day 14; format: organism-based; set-up: route intramuscular; settings: in vivo, im

SMILES	Ratio [3]	inhibition [6]	inhibition [7]	inhibition [5]	other results
Nc1nc(/C=C/c2ccc([N+](=O)[O-])o2)no1	1.13				inhibition in vivo at 3.25 mg/kg/day [1]: 49%; inhibition in vivo at 26 mg/kg/day [2]: 91%; SD90 [4]: 48.5 mg/kg; inhibition in vivo at 104 mg/kg/day [5]: 90%
CC(C)NCC1CCc2cc(CO)c([N+](=O)[O-])cc2N1 (stereo not drawn)		inactive	inactive	inactive	
Cc1cc(NCCCCCCNc2cc(C)nc3ccc(N)cc23)c2cc(N)ccc2n1		inactive	inactive	inactive	
COc1cc(NC(C)CCN)c2ncccc2c1/N=N/c1ccc(C(=O)O)cc1 (stereo not drawn)	>4				inhibition in vivo at 13 mg/kg/day [6]: 98%; inhibition in vivo at 52 mg/kg/day [7]: 99%; SD90 [4]: <3 mg/kg; inhibition in vivo at 104 mg/kg/day [5]: 100%
Nc1nc(N)c2c(n1)CCC(S(=O)(=O)c1ccc3ccccc3c1)C2 (stereo not drawn)		inactive	inactive	inactive	
COc1cc(NCCCN2CCN(CCCNc3cc(OC)cc4cccnc34)CC2)c2ncccc2c1		inactive	inactive	inactive	
NC1(C(=O)O)CCCC1		inactive	inactive	inactive	
Nc1nc(N)c2cc(S(=O)(=O)c3ccc4ccccc4c3)ccc2n1		inactive	inactive	inactive	
CCN(CC)CCCCCCNc1cc(OC)cc2c(C)ccnc12	inactive	inactive			inhibition [1]: inactive; inhibition [2]: inactive
CCCNCCCCCNc1cc(OC)cc2cccnc12.O=P(O)(O)O	1.2				inhibition in vivo at 13 mg/kg/day [6]: 54%; inhibition in vivo at 52 mg/kg/day [7]: 93%; SD90 [4]: 43.5 mg/kg; inhibition in vivo at 104 mg/kg/day [5]: 99%
CC1CS(=O)(=O)CCN1/N=C/c1ccc([N+](=O)[O-])o1 (stereo not drawn) [NIFURTIMOX]	1				inhibition in vivo at 13 mg/kg/day [6]: 57%; inhibition in vivo at 52 mg/kg/day [7]: 92%; SD90 [4]: 41.5 mg/kg; inhibition in vivo at 104 mg/kg/day [5]: 99%
c1ccc(C2CN3CCSC3=N2)cc1 (stereo not drawn)		inactive	inactive	inactive	
COc1cc(NC(C)CCCN)c(OC)c2c(C)ccnc12.O=C(O)c1ccc(O)cc1O (stereo not drawn)		inactive	inactive	inactive	
COc1cc(NC(C)CCN)c2nccc(C)c2c1 (stereo not drawn)	inactive	inactive	inactive	inactive	
COc1cc(NC(C)CCN)c2ncc(C)cc2c1.O=P(O)(O)O (stereo not drawn)	>9.2				inhibition in vivo at 3.25 mg/kg/day [1]: 92%; inhibition in vivo at 13 mg/kg/day [6]: 98%; inhibition in vivo at 26 mg/kg/day [2]: 99%; SD90 [4]: <3.25 mg/kg
Nc1ccc(C(c2ccc(N)cc2)c2ccc(N)cc2)cc1					inhibition in vivo at 3.25 mg/kg/day [1]: 43%; inhibition in vivo at 26 mg/kg/day [2]: 39%; inhibition in vivo at 104 mg/kg/day [5]: 52%
Nc1ccc(C(c2ccc(N)cc2)c2ccc(N)cc2)cc1.O=C(O)c1cc2ccccc2c(Cc2c(O)c(C(=O)O)cc3ccccc23)c1O	0.3				SD50 [4]: 96 mg/kg
COc1cc(NC(C)CCN)c2ncccc2c1.Cl (stereo not drawn)	3.8				inhibition in vivo at 13 mg/kg/day [6]: 80%; inhibition in vivo at 52 mg/kg/day [7]: 97%; SD90 [4]: 21.8 mg/kg; inhibition in vivo at 104 mg/kg/day [5]: 100%
CCN(CC)CCCNc1cc(OC)c2nc(C)ccc2c1OC.O=C(O)c1ccc(O)cc1O		inactive	inactive	inactive	
O=C(O)c1[nH]c(=O)[nH]c(=O)c1F		inactive	inactive	inactive	
COc1cc(NC(C)CCCN)c(OC)c2c(C)cc(C)nc12 (stereo not drawn)		inactive	inactive	inactive	
Cc1ccc(C[P+](c2ccccc2)(c2ccccc2)c2ccccc2)cc1.[Cl-]	3.6				Activity [8]: Toxic; inhibition in vivo at 3.25 mg/kg/day [1]: 80%; inhibition in vivo at 26 mg/kg/day [2]: 85%; SD80 [4]: 13 mg/kg
N=C(N)c1ccc(-c2ccc(-c3ccc(C(=N)N)cc3)o2)cc1		inactive	inactive	inactive	
COc1cc(NC(C)CCN)c2nc(C)ccc2c1.Cl.O (stereo not drawn)	3.9				inhibition in vivo at 3.25 mg/kg/day [1]: 38%; inhibition in vivo at 13 mg/kg/day [6]: 86%; inhibition in vivo at 26 mg/kg/day [2]: 82%; SD80 [4]: 10.5 mg/kg
COc1c(NC(C)CCN)cc(OC)c2c(C)ccnc12 (stereo not drawn)	inactive	inactive	inactive	inactive	
